For experiment [1], the target named is T1, Toll-like receptor 8 (Homo sapiens) (UniProt Q9NR97).
T1 sequence (whole entry): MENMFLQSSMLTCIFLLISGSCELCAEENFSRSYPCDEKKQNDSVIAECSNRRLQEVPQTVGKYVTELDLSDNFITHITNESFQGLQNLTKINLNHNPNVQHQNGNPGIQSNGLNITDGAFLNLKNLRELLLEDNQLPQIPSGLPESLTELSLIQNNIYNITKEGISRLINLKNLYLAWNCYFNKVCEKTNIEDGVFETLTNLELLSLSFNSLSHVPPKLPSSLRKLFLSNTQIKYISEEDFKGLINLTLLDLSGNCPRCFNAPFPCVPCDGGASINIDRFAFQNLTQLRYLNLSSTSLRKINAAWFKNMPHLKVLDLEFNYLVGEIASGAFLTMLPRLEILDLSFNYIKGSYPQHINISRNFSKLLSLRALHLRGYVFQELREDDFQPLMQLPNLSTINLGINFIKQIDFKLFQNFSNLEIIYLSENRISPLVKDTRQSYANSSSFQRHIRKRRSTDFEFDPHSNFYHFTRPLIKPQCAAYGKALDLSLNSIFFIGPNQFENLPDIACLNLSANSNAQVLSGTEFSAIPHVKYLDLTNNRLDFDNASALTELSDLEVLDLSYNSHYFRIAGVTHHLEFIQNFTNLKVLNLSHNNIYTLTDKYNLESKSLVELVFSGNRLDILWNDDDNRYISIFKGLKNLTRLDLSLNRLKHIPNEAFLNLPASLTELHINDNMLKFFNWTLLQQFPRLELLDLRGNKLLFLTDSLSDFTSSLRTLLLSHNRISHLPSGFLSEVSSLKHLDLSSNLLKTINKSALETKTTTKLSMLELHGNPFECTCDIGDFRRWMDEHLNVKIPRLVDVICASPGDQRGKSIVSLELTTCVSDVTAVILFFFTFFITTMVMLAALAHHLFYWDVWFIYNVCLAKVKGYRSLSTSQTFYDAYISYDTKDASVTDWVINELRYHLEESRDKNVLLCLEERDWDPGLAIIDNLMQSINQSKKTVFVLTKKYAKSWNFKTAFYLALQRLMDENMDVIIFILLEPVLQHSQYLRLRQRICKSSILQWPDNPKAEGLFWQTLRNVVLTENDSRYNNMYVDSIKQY
In words: Activation of human TLR8 expressed in HEK293XL assessed as fold induction of NF-kappaB activity at 50 ug/ml after 18 hrs by reporter gene assay relative to control. An outline of the steps:
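HEK293 cells stably expressing human TLR7 or TLR8, transiently transfected with SEAP reporter plasmid; medium replaced, SIMRA compounds added, 18 h incubation. Supernatant SEAP measured by QuantiBlue; expressed as fold increase in NF-κB activity over PBS control. Tabulated data at 50 μg/mL, representative of three independent experiments.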

The target of experiment [2] is T2, Toll-like receptor 9 (Mus musculus) (UniProt Q9EQU3).
T2 sequence (whole entry): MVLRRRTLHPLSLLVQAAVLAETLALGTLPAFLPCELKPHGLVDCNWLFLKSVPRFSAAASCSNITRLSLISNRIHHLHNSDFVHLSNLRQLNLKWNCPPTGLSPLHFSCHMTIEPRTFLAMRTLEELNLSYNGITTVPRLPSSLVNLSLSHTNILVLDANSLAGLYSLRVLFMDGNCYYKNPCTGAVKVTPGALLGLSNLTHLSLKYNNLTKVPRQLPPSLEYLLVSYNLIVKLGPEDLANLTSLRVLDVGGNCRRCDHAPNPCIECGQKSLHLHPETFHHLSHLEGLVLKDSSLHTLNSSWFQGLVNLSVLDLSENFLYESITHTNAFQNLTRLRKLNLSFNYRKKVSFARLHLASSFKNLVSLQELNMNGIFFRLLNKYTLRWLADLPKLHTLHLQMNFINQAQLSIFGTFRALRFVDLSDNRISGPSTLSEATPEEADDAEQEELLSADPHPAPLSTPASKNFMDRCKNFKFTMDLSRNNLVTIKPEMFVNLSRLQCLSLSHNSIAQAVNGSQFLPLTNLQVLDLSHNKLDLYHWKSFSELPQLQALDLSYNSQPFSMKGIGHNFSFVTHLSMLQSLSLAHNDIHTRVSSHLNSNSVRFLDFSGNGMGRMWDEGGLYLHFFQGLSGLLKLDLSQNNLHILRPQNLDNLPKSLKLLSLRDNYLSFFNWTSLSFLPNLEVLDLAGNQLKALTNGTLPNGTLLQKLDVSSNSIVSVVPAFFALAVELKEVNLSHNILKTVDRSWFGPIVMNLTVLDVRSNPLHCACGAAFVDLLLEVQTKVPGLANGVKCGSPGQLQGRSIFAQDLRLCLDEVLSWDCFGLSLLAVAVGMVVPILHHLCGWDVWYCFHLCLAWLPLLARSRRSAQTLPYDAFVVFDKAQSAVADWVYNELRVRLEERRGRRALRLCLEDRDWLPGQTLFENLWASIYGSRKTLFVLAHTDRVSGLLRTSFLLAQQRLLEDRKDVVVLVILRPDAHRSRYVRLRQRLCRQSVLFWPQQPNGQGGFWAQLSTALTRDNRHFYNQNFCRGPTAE
In words: Activation of mouse TLR9 expressed in HEK293 assessed as induction of NF-kappaB activity reporter gene assay. Type of experiment: cell-based.

The test system of experiment [3] is Splenocyte. As to the kind of experiment: Immunomodulatory activity in C57BL/6 mouse splenocytes bearing TLR7 receptor assessed as IL6 release at 100 ug/ml after 24 hrs by ELISA. Type of experiment: functional, cell-based. In short, it runs like this:
(§1)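 C57BL/6 splenocytes in RPMI 1640 with 10% FBS, penicillin/streptomycin, 2 mM L-glutamine, plated at 5 × 10^6 cells/mL; compounds in PBS added, 37 °C for 24 h. Supernatant IL-12 and IL-6 by ELISA; representative of three independent experiments.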
A general note: ELISA stands for enzyme-linked immunosorbent assay.

For experiment [4], the system named is Splenocyte. In words: Immunomodulatory activity in C57BL/6 mouse splenocytes bearing TLR7 receptor assessed as IL12 release at 100 ug/ml after 24 hrs by ELISA. Type of experiment: functional, cell-based. An outline of the steps: as §1
In experiment [5] the test system is PBMC. As to the kind of experiment: Immunomodulatory activity in human PBMC assessed as induction of IL12 at 100 ug/ml after 24 hrs. In kind it is functional, cell-based. In short, it runs like this:
(§2)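 Human PBMCs plated at 5 × 10^6 cells/mL; compounds dissolved in PBS added at various concentrations, 37 °C for 24 h. Supernatant cytokines/chemokines quantified with human Luminex multiplex kit.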

In experiment [6] the test system is PBMC. As to the kind of experiment: Immunomodulatory activity in human PBMC assessed as induction of TNFalpha at 100 ug/ml after 24 hrs. Type of experiment: functional, cell-based. In short, it runs like this:
as §2

The test system of experiment [7] is PBMC. As to the kind of experiment: Immunomodulatory activity in human PBMC assessed as induction of IFN-alpha at 100 ug/ml after 24 hrs.

Each structure is given as a SMILES string. Activity calls are given as the source filed them. The rule behind the calls is not given here.

For `Nc1ccn([C@@H]2O[C@H](COP(=O)(S)O[C@H]3[C@@H](O)[C@H](n4cnc5c(N)ncnc54)O[C@@H]3COP(=O)(S)O[C@H]3[C@@H](O)[C@H](n4cnc5c(N)ncnc54)O[C@@H]3CO)[C@@H](OP(=O)(S)OC[C@H]3O[C@@H](n4ccc(=O)[nH]c4=O)[C@H](O)[C@@H]3OP(=O)(S)OC[C@H]3O[C@@H](n4ccc5c(=O)[nH]c(N)nc54)[C@H](O)[C@@H]3OP(=O)(S)OC[C@H]3O[C@@H](n4cnc5c(N)ncnc54)[C@H](O)[C@@H]3OP(=O)(S)OC[C@H]3O[C@@H](n4cnc5c(N)ncnc54)[C@H](O)[C@@H]3OP(=O)(S)OC[C@H]3O[C@@H](n4ccc5c(=O)[nH]c(N)nc54)[C@H](O)[C@@H]3OP(=O)(S)OC[C@H]3O[C@@H](n4ccc(N)nc4=O)[C@H](O)[C@@H]3OP(=O)(S)OC[C@H]3O[C@@H](n4ccc(=O)[nH]c4=O)[C@H](O)[C@@H]3OP(=O)(S)OC[C@H]3O[C@@H](n4ccc5c(=O)[nH]c(N)nc54)[C@H](O)[C@@H]3OP(=O)(S)OCC(O)COP(=O)(S)O[C@H]3[C@@H](O)[C@H](n4ccc5c(=O)[nH]c(N)nc54)O[C@@H]3COP(=O)(S)O[C@H]3[C@@H](O)[C@H](n4ccc(=O)[nH]c4=O)O[C@@H]3COP(=O)(S)O[C@H]3[C@@H](O)[C@H](n4ccc(N)nc4=O)O[C@@H]3COP(=O)(S)O[C@H]3[C@@H](O)[C@H](n4ccc5c(=O)[nH]c(N)nc54)O[C@@H]3COP(=O)(S)O[C@H]3[C@@H](O)[C@H](n4cnc5c(N)ncnc54)O[C@@H]3COP(=O)(S)O[C@H]3[C@@H](O)[C@H](n4cnc5c(N)ncnc54)O[C@@H]3COP(=O)(S)O[C@H]3[C@@H](O)[C@H](n4ccc5c(=O)[nH]c(N)nc54)O[C@@H]3COP(=O)(S)O[C@H]3[C@@H](O)[C@H](n4ccc(=O)[nH]c4=O)O[C@@H]3COP(=O)(S)O[C@H]3[C@@H](O)[C@H](n4ccc(N)nc4=O)O[C@@H]3COP(=O)(S)O[C@H]3[C@@H](O)[C@H](n4cnc5c(N)ncnc54)O[C@@H]3COP(=O)(S)O[C@H]3[C@@H](O)[C@H](n4cnc5c(N)ncnc54)O[C@@H]3CO)[C@H]2O)c(=O)n1` (some centres undefined), the fold change (FC) in experiment [1] is 0.6. Besides, the outcome in experiment [2] was inactive. In addition, the result in experiment [3] and in experiment [4] was Active. The Activity amounted to 240 pg/mL in experiment [5] and 3.5 pg/mL in experiment [6]. In addition, the IFN-alpha in experiment [7] came to 28.7 pg/mL.
In the case of `Nc1ccn([C@@H]2O[C@H](COP(=O)(S)O[C@H]3[C@@H](O)[C@H](n4cnc5c(N)ncnc54)O[C@@H]3COP(=O)(S)O[C@H]3[C@@H](O)[C@H](n4ccc5c(=O)[nH]c(N)nc54)O[C@@H]3COP(=O)(S)O[C@H]3[C@@H](O)[C@H](n4ccc(N)nc4=O)O[C@@H]3COP(=O)(S)O[C@H]3[C@@H](O)[C@H](n4ccc5c(=O)[nH]c(N)nc54)O[C@@H]3COP(=O)(S)O[C@H]3[C@@H](O)[C@H](n4ccc(=O)[nH]c4=O)O[C@@H]3COP(=O)(S)O[C@H]3[C@@H](O)[C@H](n4ccc5c(=O)[nH]c(N)nc54)O[C@@H]3COP(=O)(S)O[C@H]3[C@@H](O)[C@H](n4cnc5c(N)ncnc54)O[C@@H]3COP(=O)(S)O[C@H]3[C@@H](O)[C@H](n4cnc5c(N)ncnc54)O[C@@H]3CO)[C@@H](OP(=O)(S)OC[C@H]3O[C@@H](n4ccc(=O)[nH]c4=O)[C@H](O)[C@@H]3OP(=O)(S)OC[C@H]3O[C@@H](n4ccc(=O)[nH]c4=O)[C@H](O)[C@@H]3OP(=O)(S)OCC(O)COP(=O)(S)O[C@H]3[C@@H](O)[C@H](n4ccc(=O)[nH]c4=O)O[C@@H]3COP(=O)(S)O[C@H]3[C@@H](O)[C@H](n4ccc(=O)[nH]c4=O)O[C@@H]3COP(=O)(S)O[C@H]3[C@@H](O)[C@H](n4ccc(N)nc4=O)O[C@@H]3COP(=O)(S)O[C@H]3[C@@H](O)[C@H](n4cnc5c(N)ncnc54)O[C@@H]3COP(=O)(S)O[C@H]3[C@@H](O)[C@H](n4ccc5c(=O)[nH]c(N)nc54)O[C@@H]3COP(=O)(S)O[C@H]3[C@@H](O)[C@H](n4ccc(N)nc4=O)O[C@@H]3COP(=O)(S)O[C@H]3[C@@H](O)[C@H](n4ccc5c(=O)[nH]c(N)nc54)O[C@@H]3COP(=O)(S)O[C@H]3[C@@H](O)[C@H](n4ccc(=O)[nH]c4=O)O[C@@H]3COP(=O)(S)O[C@H]3[C@@H](O)[C@H](n4ccc5c(=O)[nH]c(N)nc54)O[C@@H]3COP(=O)(S)O[C@H]3[C@@H](O)[C@H](n4cnc5c(N)ncnc54)O[C@@H]3COP(=O)(S)O[C@H]3[C@@H](O)[C@H](n4cnc5c(N)ncnc54)O[C@@H]3CO)[C@H]2O)c(=O)n1` (some centres undefined), in experiment [1], the fold change (FC) was determined as 0.5. The result in experiment [2] was inactive. The outcome in experiment [3] and in experiment [4] was Active. For the same compound, the figures for the Activity in experiment [5] and in experiment [6] were 171 pg/mL and 1.7 pg/mL, respectively. The IFN-alpha in experiment [7] came to 123 pg/mL.

For the origin of these results see ChEMBL document CHEMBL1154352, “Toll-like receptor 7 selective synthetic oligoribonucleotide agonists: synthesis and structure-activity relationship studies” (J Med Chem, 2009).
